Bioassay records: PubChem BioAssay, several laboratories
Yeast growth inh: chemicals that inhibit yeast BB579 growth in restrictive medium (lifespan-shortening candidates); S. cerevisiae BB579 growth, OD615, 48 h; inhibition, % at 10 µM; actives 0.51% (n = 140,000);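 active = inhibition above a set limit, 3 SD over the mean compound inhibition, cut at about 44% in these data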
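System: Saccharomyces cerevisiae DeaD strain BB579, replicative lifespan model yeast. Buffer or medium: restrictive glucose-based CSMM-D medium. Doses: one dose, 10 µM compound with 0.25% DMSO. Timing: 4 h preincubation and 48 h exposure at 30 °C. Detection: turbidity as optical density at 615 nm. Benchmarks: amphotericin B 10 µg/mL, positive.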
Yeast life ext: yeast lifespan extension; S. cerevisiae growth with nicotinamide, OD615; deaD strain in restrictive glucose medium; inhibition of the nicotinamide effect, % at 10 µM; actives 0.68% (n = 130,000); AID 775;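 active = inhibition above a set limit, placed 3 SD over the median of all compounds, cut at about 26% in these data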
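assay system = DeaD-strain S. cerevisiae | measured by = absorbance at 615 nm | probe or stimulus = nicotinamide 1.5 mM | buffer or medium = CSMM-D glucose medium, restrictive | times = 48 h at 30 °C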
HMGR II inh: E. faecalis class II HMG-CoA reductase inhibition; purified E. faecalis HMGR, NADPH absorbance 340 nm kinetic; inhibition, % at 10 µM; actives 0.41% (n = 190,000);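 active = inhibition above a set limit, the median over all tested compounds plus 3 SD, cut at about 9.5% in these data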;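 also: enzyme runs in reverse so mevalonate oxidation gives rising NADPH absorbance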
Insulin prom inh: TRM-6 insulin promoter activity inhibition; TRM-6 cells, insulin promoter-eGFP reporter, imaging; reporter expression induced with tamoxifen; inhibition, % at 2 µM; actives 0.9% (n = 130,000); AID 1273;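 active = inhibition above the mean plus 3 SD, with well images judged a real hit on visual review, cut at about 60% in these data, passing the limit was not always enough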
RAM inhibit: yeast RAM network inhibition | actives 1.8% (n = 190,000) | AID 868 | S. cerevisiae dse1pr::URA3 reporter, 5-FOA growth OD615, 2 d; analog-sensitive cbk1-as2 kinase mutant strain | inhibition, % at 50 µM;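 active = inhibition above a set limit, 3 SD over mean compound inhibition, cut at about 8.4% in these data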;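 also: inhibition rescues growth on 5-FOA so higher OD means more RAM inhibition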
Numbers stand for hits. The list is not random: actives were taken first. Their share in the collection is about 3.7%.

How did Oc1ccc2ccccc2c1/C=N/Nc1ccccc1 do in these assays?
Yeast growth inh: inactive; Yeast life ext: inactive; HMGR II inh: inactive; RAM inhibit: inactive

How did C/C(=N\NC(=S)NCc1ccccc1)c1ccc(Br)cc1 do in these assays?
HMGR II inh: inactive; RAM inhibit: 9.9

Results for COn1c(SCc2cccc(Cl)c2)nc2ccccc2c1=O ?
Yeast growth inh: inactive; Yeast life ext: inactive; HMGR II inh: inactive; Insulin prom inh: inactive; RAM inhibit: inactive

Results for COc1c(Br)cc(Br)cc1/C=N/n1c(C)nnc1C ?
Yeast growth inh: inactive; Yeast life ext: 37; HMGR II inh: inactive; Insulin prom inh: inactive; RAM inhibit: inactive

What do the screens show for `O=S(=O)(NCCSc1ccccn1)c1ccc(Br)cc1`?
HMGR II inh: inactive; Insulin prom inh: inactive; RAM inhibit: inactive

What do the screens show for `CC1(C)CC(=O)C2=C(C1)OC1=C(C(=O)CC(C)(C)C1)C2c1ccc(O)c([N+](=O)[O-])c1`?
HMGR II inh: inactive; Insulin prom inh: inactive; RAM inhibit: inactive

How did O=C(N/N=C/c1sc2ccccc2c1O)c1cccc2ccccc12 do in these assays?
Yeast growth inh: 91; Yeast life ext: inactive; HMGR II inh: inactive; Insulin prom inh: inactive; RAM inhibit: inactive

How did Cc1nc2sccc2c(=O)n1N do in these assays?
HMGR II inh: inactive; Insulin prom inh: inactive; RAM inhibit: inactive

How did CCCCP(=O)(CCCC)Cc1ccccc1 do in these assays?
Yeast growth inh: inactive; Yeast life ext: inactive; HMGR II inh: inactive; Insulin prom inh: inactive; RAM inhibit: inactive

Results for CCOC(=O)/C(=N\Nc1ccccc1)S(=O)(=O)c1ccccc1 ?
Yeast growth inh: inactive; Yeast life ext: inactive; HMGR II inh: inactive; Insulin prom inh: inactive; RAM inhibit: inactive

How did CCCCCCCC#Cc1ccccc1/C=N/S(=O)c1ccc(C)cc1 (stereo not given) do in these assays?
Yeast growth inh: inactive; Yeast life ext: 36; HMGR II inh: inactive; Insulin prom inh: inactive; RAM inhibit: inactive

What do the screens show for `Cc1ccc(NC(=S)N=Nc2c(O)n(C)c3ccc(S(=O)(=O)N4CCOCC4)cc23)cc1C`?
Yeast growth inh: inactive; Yeast life ext: inactive; HMGR II inh: inactive; Insulin prom inh: inactive; RAM inhibit: 9.4

What do the screens show for `Cc1ccc(/C=C/C(=O)NC2CCCCCCC2)o1`?
Yeast growth inh: inactive; Yeast life ext: 38.1; HMGR II inh: inactive; Insulin prom inh: inactive; RAM inhibit: inactive

How did COc1ccc(N=c2oc3c(OC)cccc3cc2C(=O)NCc2ccco2)cc1OC do in these assays?
Yeast growth inh: inactive; Yeast life ext: inactive; HMGR II inh: inactive; RAM inhibit: 9.9

How did Cc1cc(NS(=O)(=O)c2ccc(NC(=O)C(C)Oc3ccc4c(C)cc(=O)oc4c3)cc2)no1 (stereo not given) do in these assays?
Yeast growth inh: inactive; Yeast life ext: inactive; HMGR II inh: inactive; Insulin prom inh: inactive; RAM inhibit: 10.5

Results for Cc1ccc(S(=O)(=O)N2CCCC(C(=O)NCc3ccco3)C2)cc1Cl (stereo not given) ?
Yeast growth inh: inactive; HMGR II inh: 13; Insulin prom inh: inactive; RAM inhibit: inactive

How did S=C(Nc1ccc(Cl)cc1)c1nc2ccccc2s1 do in these assays?
Yeast growth inh: inactive; Yeast life ext: inactive; HMGR II inh: inactive; RAM inhibit: 8.4

Results for O=C(NCc1ccccc1)C(=O)Nc1nccs1 ?
HMGR II inh: inactive; Insulin prom inh: inactive; RAM inhibit: inactive

Results for COc1ccc(C(=O)CSc2nnc(NC(=O)C3CC(=O)N(c4ccccc4)C3)s2)cc1 (stereo not given) ?
Yeast growth inh: inactive; Yeast life ext: inactive; HMGR II inh: inactive; Insulin prom inh: inactive; RAM inhibit: inactive

What do the screens show for `Cc1nc2cc(N)ccc2n1-c1ccccc1`?
HMGR II inh: inactive; RAM inhibit: inactive

What do the screens show for `Cc1cc(NS(=O)(=O)c2ccc(NC(=O)c3cc4c(=O)n5ccccc5nc4s3)cc2)nc(C)n1`?
HMGR II inh: inactive; Insulin prom inh: inactive; RAM inhibit: 9.0

How did CCCOc1ccccc1Cn1c(=O)oc2ccc(C)cc21 do in these assays?
Yeast growth inh: inactive; Yeast life ext: inactive; HMGR II inh: inactive; Insulin prom inh: inactive; RAM inhibit: inactive

Results for Cc1cccc(NC(=O)CN(c2ccc(F)cc2)S(C)(=O)=O)c1 ?
HMGR II inh: inactive; RAM inhibit: inactive

What do the screens show for `O=C(CCS(=O)(=O)Cc1ccc(Cl)cc1)NCCc1ccccc1`?
HMGR II inh: inactive; Insulin prom inh: inactive; RAM inhibit: inactive

How did O=C(NNC(=O)C1CCCN(S(=O)(=O)c2cccc(F)c2)C1)C1CC1 (stereo not given) do in these assays?
HMGR II inh: inactive; Insulin prom inh: inactive; RAM inhibit: inactive
